Measured values: PubChem BioAssay AID1385 (PCMD, 2008)
Hit rate of the full screen: of about 200,000 compounds, about 170 (0.085%) were called active.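 The calls were made as follows: active = inhibition above 40% at the single screening dose; inactive = the rest.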 The full list was thinned out, with actives kept by preference.

biological target: DNA repair protein RAD51 homolog 1 (Homo sapiens) (UniProt Q06609); experiment: human RAD51 strand exchange inhibitors, primary screen, biochemical, fluorescence (AID 1385); conditions: hRad51 DNA strand exchange, fluorescence dequenching; at 10 µM; hits give high values;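 also: 0% = DMSO control wells and 100% = blanks with heterologous ssDNA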
Outline: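 Read-out basis: percent inhibition relative to plate controls and blanks / Assay system: human Rad51 nucleoprotein filaments preassembled on unlabelled ssDNA / Timing: filaments 15 min 37 °C, then compound 30 min / Control set: per-plate controls and blanks / Technique: fluorescence dequenching at 485/520 nm / Compound: 10 µM final, single point / Also added: Fluorescein- and BHQ1-tagged 47-mer duplex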

DNA repair protein RAD51 homolog 1 (Homo sapiens), sequence (Q06609 whole entry, looked up): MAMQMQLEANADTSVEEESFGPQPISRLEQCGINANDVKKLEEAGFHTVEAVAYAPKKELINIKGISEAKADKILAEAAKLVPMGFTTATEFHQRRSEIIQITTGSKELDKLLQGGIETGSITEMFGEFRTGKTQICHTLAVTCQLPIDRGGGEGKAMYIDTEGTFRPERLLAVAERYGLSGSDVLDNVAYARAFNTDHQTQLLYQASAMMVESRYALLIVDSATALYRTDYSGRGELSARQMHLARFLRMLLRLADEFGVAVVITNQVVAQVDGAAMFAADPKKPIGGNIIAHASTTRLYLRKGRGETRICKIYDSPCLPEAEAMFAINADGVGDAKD

Compound | inhibition
Cn1nccc1NS(=O)(=O)c1ccc(F)cc1 | -8.74% (inactive)
CC(C)(C)c1ccc(/C=C2\Oc3c(ccc(O)c3CN3CCN(CCO)CC3)C2=O)cc1 | -31.8% (inactive)
S=c1nc2ccccc2c2nc(-c3cccnc3)[nH]n12 | 1.9% (inactive)
C/C(CC(=O)NC(C)c1ccccc1)=N\NC(N)=S (stereo not drawn) | 21.4% (inactive)
Cc1cc(C)cc(NC(=O)NC2CCN(CC(=O)Nc3cccc(Cl)c3C)CC2)c1 | -8.77% (inactive)
C=CCN1CC(C)/C(=N\O)CC1C (stereo not drawn) | -1.92% (inactive)
O=[N+]([O-])c1cc([N+](=O)[O-])c2cccnc2c1O | 5.92% (inactive)
NNC(=O)c1ccc(COCC(F)(F)C(F)F)cc1 | 1.4% (inactive)
O=C1N[C@H](Cc2ccccc2)C(=O)N[C@H]1Cc1cn(S(=O)(=O)c2ccccc2)c2ccccc12 | -3.92% (inactive)
CN1CCc2nc(SC(C(=O)O)c3ccccc3)c(C#N)c(-c3cccs3)c2C1 (stereo not drawn) | -22.2% (inactive)
COc1ccc(Cl)cc1S(=O)(=O)N1CCC(O)(c2ccc(Cl)cc2)CC1 | 10.6% (inactive)
COc1ccc(C(=O)O/N=C(\N)Cc2ccc(Cl)cc2Cl)cc1OC | 1.56% (inactive)
CC12CN3CCN(CC(C3)/C1=N\NC(=O)c1ccccc1N)C2 | -2.47% (inactive)
Cc1ccsc1/C=N/NC(=O)Cc1cc(=O)[nH][nH]1 | 16.7% (inactive)
Fc1ccc(Nc2nnns2)cc1 | -7.15% (inactive)
O=C(CCc1ccccc1)NNc1ccc(F)cc1 | 4.26% (inactive)
O=C(Nc1ccccc1)C1CC(=O)n2c(nc3ccccc32)N1 (stereo not drawn) | 1.59% (inactive)
COc1ccccc1-n1c(SCC(=O)O)nc2sc3c(c2c1=O)CCC3 | 4.79% (inactive)
CCOc1ccc(C2NC(=S)NC3=C2CCc2ccccc23)cc1 (stereo not drawn) | 5.83% (inactive)
Cn1cnc(S(=O)(=O)Nc2ccc3c(c2)OCCO3)c1 | 10.8% (inactive)
COc1cc(N2C(=O)CC3(CCCC3)CC2=O)cc(OC)c1OC | -3.47% (inactive)

Compound | inhibition
Cc1ccc(C(=O)NNC2=Nc3cc([N+](=O)[O-])ccc3OC2)cc1 | 3.01% (inactive)
NC(=O)c1ccc(-c2csnn2)cc1 | 9.52% (inactive)
Clc1ccc(C[n+]2cc(-c3ccc(Cl)cc3)n3c2CCC3)cc1 | 16.8% (inactive)
CC1(C)CC(=O)C=C(Nc2ccccc2)C1 | 8.69% (inactive)
O=[N+]([O-])C(=c1ccc2c(c1)N1C3=C(CCCC3)CC3CCCCC31N=2)[N+](=O)[O-] (stereo not drawn) | -20.4% (inactive)
CNC(=O)c1csc(Cc2c(Cl)sc3ccc(Cl)cc23)n1 | 5.52% (inactive)
Cc1ccc(-c2nc(SCC(=O)Nc3ccccc3OC(F)F)c3c(C)c(C(=O)O)sc3n2)cc1 | -23.3% (inactive)
O=S(=O)(c1ccccc1)N1CN(Cc2ccc(F)cc2)c2nc3ccccc3nc21 | 7.4% (inactive)
Cn1c(=O)c(=O)n(C)c2cc(S(=O)(=O)NCCN3CCN(c4ccccc4F)CC3)ccc21 | 0.68% (inactive)
COC(=O)c1sccc1NC(=O)CC1C(=O)NCCN1C(=O)Nc1ccc(F)cc1F (stereo not drawn) | 1.89% (inactive)
CCn1c(=O)c2cc(C(=O)Nc3cccc(C(C)=O)c3)sc2c2ccccc21 | -1.26% (inactive)
Cc1ccc(C)c2c1cc(C)c1nnc(SCC(=O)Nc3cccc(C(=O)O)c3)n12 | 3.44% (inactive)
CCC(CC)c1nnc(NC(=O)c2nn(C)c(=O)c3ccccc23)s1 | 6.66% (inactive)
Cc1ncn2cc(-c3ccc(Cl)cc3Cl)[nH]c(=O)c12 | -9.91% (inactive)
CSc1sc(C(=O)NNC(=O)c2ccc(Cl)cc2)c2c1C=CCC2 | -9.57% (inactive)
COc1ccc(CN2CC[C@H]3C=CC[C@@H](C(=O)N4CCOCC4)[C@H]3C2=O)cc1OC | -2.64% (inactive)
Nc1c(N(CCO)C(=O)C2CCCCC2)c(=O)[nH]c(=O)n1Cc1ccccc1 | -7.08% (inactive)
Cc1cc(N)n(-c2ccc(S(=O)(=O)N3CCCC3)cc2[N+](=O)[O-])n1 | 4.97% (inactive)
O=C(CCNc1n[nH]c(=O)[nH]c1=O)N/N=C\c1ccc(Br)cc1 | -0.51% (inactive)
Cc1cc(Nc2ccc(N3CCOCC3)cc2)c2cccc(C)c2n1 | 15.5% (inactive)
Cc1nc(-c2ccc(Cl)cc2)sc1C1(C)CC(c2ccc(Br)cc2)=NO1 (stereo not drawn) | -6.72% (inactive)

Compound | inhibition
CCC(CC)c1nnc(NS(=O)(=O)Cc2ccccc2)s1 | 84.4% (active)
Cc1cccc(N2CCN(Cc3nc(C4CC4)no3)CC2)n1 | -8.44% (inactive)
O=C(NNC(=O)c1csc(-c2cccnc2)n1)Nc1ccc(Cl)cc1 | -5.17% (inactive)
COc1ccccc1-n1cn[nH]c1=S | 26.3% (inactive)
O=C(C1=C(O)C(=O)N(CCOCCO)C1c1ccccn1)c1cccs1 (stereo not drawn) | 21.9% (inactive)
Fc1ccccc1/C=N/n1c(-c2cccnc2)n[nH]c1=S | 5.39% (inactive)
CC1(C)CCSC(/C=C/c2ccccc2)=N1 | 10.2% (inactive)
Cc1ccc2c(c1)nnc1nnc(SCC(=O)O)n12 | 3.89% (inactive)
COc1ccccc1-c1c(C#N)c(N)nc2c1CCC2 | -0.29% (inactive)
OCC[C@H]1C[C@H](O)[C@@H](O)[C@]2(CCCCO2)O1 | -1.38% (inactive)
COc1ccc(CCn2ccc(O)c(Cc3ccc(Cl)cc3Cl)c2=O)cc1OC | 43.6% (active)
CCSC1=NCCN1S(=O)(=O)c1ccc(F)cc1 | -1.84% (inactive)
O=S(=O)(Cc1noc(-c2ccc(OC(F)(F)F)cc2)n1)c1ccc(F)cc1 | -2.58% (inactive)
COC(=O)[C@H](CC(C)C)NC(=O)N1CCCCC1C (stereo partly drawn) | -6.96% (inactive)
CCOC(=O)c1c(N)sc2c1CCCC2=O | 10.5% (inactive)
CC(C)c1cc(CN2CCOCC2)cc(C(C)C)c1O | -12.3% (inactive)
CCn1c(SCC(=O)Nc2sc(C)c(C)c2C#N)nnc1C1CC1 | -26.7% (inactive)
COc1ccc(NS(=O)(=O)c2ccc(N3CCOCC3)c(NC(=O)c3ccccc3Br)c2)cc1 | 17% (inactive)
Clc1ccc(C[n+]2cc(-c3ccccc3)n3c2CCC3)cc1 | 18.9% (inactive)
CNC(=S)NNC(=O)c1oc2nc(-c3ccccc3)cc(-c3ccco3)c2c1N | -38.4% (inactive)
Cc1cc(=O)oc2c(C(=O)c3ccccc3)c(OCC(N)=O)ccc12 | -5.93% (inactive)
